Our source for the IC50 values is PMC10523135 (RSC Advances, 2023).

Holding throughout (type): cell-based
For assay [1], the system named is MCF-7 (human breast cancer cell line). Briefly: CCK-8 antiproliferative assay, MCF-7. Conditions: MCF7, 48 h, read-out: IC50 (μM) ± SD MCF-7. A general note: Tetrazolium dyes change colour on reduction, which living cells bring about.
Assay [2] concerns HeLa (human cervical cancer cell line). Briefly: CCK-8 antiproliferative assay, HeLa. Conditions: 48 h, read-out: IC50 (μM) ± SD Hela. In short, it runs like this: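 HeLa cells were grown in RPMI 1640 with 10% FBS and 1% penicillin/streptomycin at 37 °C, 5% CO2. They were seeded at 5 × 10^4 cells per well and left 24 h. Test compound was diluted from […] DMSO stock into medium, with final DMSO below 0.1%, and exposure lasted 48 h. CCK-8 was then added for 2 h at 37 °C and absorbance read at 450 nm. IC50 came from viability data; experiments were done three times.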

The test system of assay [3] is A549 (human lung cancer cell line). Put plainly: CCK-8 antiproliferative assay, A549. Conditions: A549, 48 h, read-out: IC50 (μM) ± SD A549.

Turning to `CNC(=O)c1c(C)oc2cc(Oc3ncnc4cc(OC)c(OC)cc34)ccc12` [Fruquintinib], the figures for the IC50 in assay [1] and in assay [2] were over 20 µM and 8.35 ± 0.47 µM, respectively.

Regarding `O=C(CCCCCCC(=O)Nc1ccccc1)NO` [SAHA], the IC50 was 1.03 ± 0.33 µM in assay [2] and 3.54 ± 0.25 µM in assay [3].

A word on the IC50: it is the concentration at which inhibition is half-maximal.
